Measurements taken from ChEMBL document CHEMBL3259603, “Antiprotozoal activity and DNA binding of N-substituted N-phenylbenzamide and 1,3-diphenylurea bisguanidines” (Eur J Med Chem, 2014).
The source made the active and inactive calls. The calls are words filed in the database; no cut-off is given here.

Columns and labels:
[1] = Cytotoxicity against rat L6 cells; format: cell-based
Method in brief: (§1)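 Alamar blue-based viability assays were run on bloodstream T. b. rhodesiense STIB900 and on rat skeletal myoblast L6 cells. Podophyllotoxin was the reference drug for L6.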

[2] = test system: Trypanosoma brucei rhodesiense; experiment: Antimicrobial activity against trypomastigote stage of Trypanosoma brucei rhodesiense STIB900 infected in rat L6 cells after 96 hrs by Alamar Blue assay; format: functional, organism-based; conditions: STIB900, L6, 96 h; method in brief: as §1
Plasmodium falciparum = experiment: Antimicrobial activity against intraerythrocytic stage of Plasmodium falciparum NF54 infected in human erythrocytes by [3H]hypoxanthine incorporation assay; format: functional, organism-based
Method in brief: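 Erythrocytic P. falciparum NF54 (chloroquine-sensitive) was tested with a [³H]hypoxanthine incorporation read-out.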

[3] = test system: Trypanosoma brucei rhodesiense; experiment: Antimicrobial activity against bloodstream form of Trypanosoma brucei rhodesiense STIB900 infected in acute HAT NMRI mouse model assessed as mean day of relapse at 50 mg/kg, po administered for 4 days; format: functional
Trypanosoma brucei = experiment: Antimicrobial activity against Trypanosoma brucei GVR35 infected in NMRI mouse late stage model at 20 mg/kg, ip administered for 5 days; format: functional, organism-based; set-up: dose 20 mg/kg
[4] = test system: Trypanosoma brucei rhodesiense; experiment: Antimicrobial activity against bloodstream form of Trypanosoma brucei rhodesiense STIB900 infected in acute HAT NMRI mouse model assessed as mean day of relapse at 5 mg/kg, ip administered for 4 days; format: functional; conditions: route intraperitoneal
[5] = Binding affinity to 5'-biotin-CATATATATCCCCATATATATG-3' hairpin DNA (unknown origin) after 5 mins by SPR analysis
Method in brief: (§2)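 SPR at 25 °C in MES buffer (10 mM MES, 1 mM EDTA, 100 mM NaCl, 0.005% P20, pH 6.25). Biotinylated hairpins were captured on streptavidin chips to about 400 RU, with a blank reference flow cell. A compound dilution series (from 5 mM stocks) was injected at 20 µL/min with 5 min association and 5 min dissociation. Surfaces were regenerated with 200 mM NaCl/10 mM NaOH. Equilibrium constants came from fits to a one- or two-site model.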

[6] = Selectivity index, ratio of CC50 for rat L6 cells to IC50 for Trypanosoma brucei rhodesiense; format: functional
Method in brief: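 Selectivity index was calculated as L6 CC₅₀ divided by the T. b. rhodesiense IC₅₀, both from the Alamar blue assays.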

[7] = Selectivity index, ratio of CC50 for rat L6 cells to IC50 for Plasmodium falciparum NF54
[8] = Selectivity ratio of K for 5'-biotin-CGAATTCGTCTCCGAATTCG-3' hairpin DNA (unknown origin) to K for 5'-biotin-CATATATATCCCCATATATATG-3' hairpin DNA (unknown origin)
[9] = test system: Trypanosoma brucei rhodesiense; experiment: Antimicrobial activity against bloodstream form of Trypanosoma brucei rhodesiense STIB900 infected in acute HAT NMRI mouse model assessed as mean day of relapse at 20 mg/kg, ip administered for 4 days; format: functional; conditions: route intraperitoneal
Method in brief: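 Acute-stage mouse model infected with T. b. rhodesiense STIB900, in groups of four mice. Compound was formulated in 100% DMSO and diluted 10-fold in distilled water. It was given on four consecutive days from day 3 post-infection at 0.1 mL/10 g. Three infected mice were left untreated. Parasitaemia was checked in tail-blood smears up to day 60; relapse-free mice were counted as cured. Mean relapse day is the post-infection day of relapse.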

[10] = Binding affinity to 5'-biotin-CGAATTCGTCTCCGAATTCG-3' hairpin DNA (unknown origin) after 5 mins by SPR analysis; method in brief: as §2
[11] = Binding affinity to 5'-biotin-CGCGCGCGTTTTCGCGCGCG-3' hairpin DNA (unknown origin) hairpin DNA after 5 mins by SPR analysis; method in brief: as §2
Mus musculus = experiment: Acute toxicity in NMRI mouse infected with bloodstream form of Trypanosoma brucei rhodesiense STIB900 at 20 mg/kg, ip administered for 4 days; format: organism-based; set-up: dose 20 mg/kg, route intraperitoneal; conditions: in vivo, 96 h

| Structure (SMILES) | IC50 [2] [µM] | IC50 (Plasmodium falciparum) [µM] | K [5] [×10⁵ /M] | Selectivity ratio [8] | K [10] [×10⁵ /M] | K [11] [×10⁵ /M] | CC50 [1] [µM] | Time [3] [days] | Activity (Trypanosoma brucei) | Time [4] [days] | Ratio CC50/IC50 [6] | Ratio CC50/IC50 [7] | Time [9] [days] | Activity (Mus musculus) |
| --- | --- | --- | --- | --- | --- | --- | --- | --- | --- | --- | --- | --- | --- | --- |
| N/C(=N\O)Nc1ccc(NC(=O)c2ccc(N/C(N)=N/O)cc2)cc1 | 4.88 | 3.58 | – | – | – | – | 100 | – | – | – | – | – | – | – |
| N=C(N)Nc1ccc(NC(=O)c2ccc(NC(=N)N)cc2)cc1 | – | – | – | – | – | – | – | >60 | inactive | >60 | – | – | – | – |
| CC(C)/N=C(\N)Nc1ccc(NC(=O)c2ccc(N/C(N)=N/C(C)C)cc2)cc1.Cl | 0.011 | 0.446 | 4 | 2.5 | 9.8 | < 1 | 103 | – | – | – | 9364 | 231 | >60 | – |
| CC(C)/N=C(\N)Nc1ccc(NC(=O)Nc2ccc(N/C(N)=N/C(C)C)cc2)cc1.Cl | 0.049 | 0.437 | – | – | – | – | 126 | – | – | – | 2571 | 288 | 10 | Toxic |
| Nc1nc(N)nc(Nc2ccc([As]3SCC(CO)S3)cc2)n1 (configuration not stated) [MELARSOPROL] | – | – | – | – | – | – | – | – | – | – | >1000 | – | – | – |
| CC/N=C(\N)Nc1ccc(NC(=O)Nc2ccc(N/C(N)=N/CC)cc2)cc1.Cl | 0.09 | 0.397 | 0.15 | – | 0.19 | – | 116 | – | – | – | 1289 | 292 | 18.3 | Toxic |

Second part, led by results:

| IC50 [2] [µM] | IC50 (Plasmodium falciparum) [µM] | K [5] [×10⁵ /M] | Selectivity ratio [8] | K [10] [×10⁵ /M] | K [11] [×10⁵ /M] | Structure (SMILES) | CC50 [1] [µM] | Time [3] [days] | Activity (Trypanosoma brucei) | Time [4] [days] | Ratio CC50/IC50 [6] | Ratio CC50/IC50 [7] | Time [9] [days] | Activity (Mus musculus) |
| --- | --- | --- | --- | --- | --- | --- | --- | --- | --- | --- | --- | --- | --- | --- |
| 0.177 | 1.02 | – | – | – | – | C/N=C(\N)Nc1ccc(NC(=O)c2ccc(N/C(N)=N/C)cc2)cc1.Cl | 173 | – | – | – | 977 | 169 | – | – |
| 0.009 | 0.232 | 5.2 | 1.5 | 8.1 | < 1 | CC/N=C(\N)Nc1ccc(NC(=O)c2ccc(N/C(N)=N/CC)cc2)cc1.Cl | 118 | – | – | – | 13111 | 509 | >60 | – |
| 3.13 | 2.83 | – | – | – | – | N/C(=N\OCc1ccccc1)Nc1ccc(NC(=O)c2ccc(N/C(N)=N/OCc3ccccc3)cc2)cc1 | 6.6 | – | – | – | – | – | – | – |
| 51.4 | 42.6 | – | – | – | – | N/C(=N\OC1CCCCO1)Nc1ccc(NC(=O)c2ccc(N/C(N)=N/OC3CCCCO3)cc2)cc1 (configuration not stated) | 160 | – | – | – | – | – | – | – |
| 0.264 | 0.192 | – | – | – | – | C/N=C(\N)Nc1ccc(NC(=O)Nc2ccc(N/C(N)=N/C)cc2)cc1.Cl | 177 | – | – | – | 670 | 922 | – | – |
| 56 | 7.49 | – | – | – | – | CO/N=C(\N)Nc1ccc(NC(=O)c2ccc(N/C(N)=N/OC)cc2)cc1 | 141 | – | – | – | – | – | – | – |
